Measured values published in ChEMBL document CHEMBL1240364, “Ex vivo comparison of microbicide efficacies for preventing HIV-1 genomic integration in intraepithelial vaginal cells” (Antimicrob Agents Chemother, 2010).

What was measured:
[1] = test system: Human immunodeficiency virus 1; experiment: Antiviral activity against HIV1 JRCSF infected in human vaginal intraepithelial cells assessed as decrease in viral genomic integration at 30 uM by multiplex PCR assay; type: functional, JRCSF ISOLATE; set-up: scale not given: the % may be the effect or the level left
In short: (§1)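 EDTA-separated vaginal epithelial sheets, calcium-replenished, pretreated 1 h with a single compound concentration, then spinoculated with 100 ng/ml Gag p24 HIV-1JRCSF (2 h, 1,200 × g) and cultured 48 h at 37°C. Integrated DNA measured by Alu-LTR nested real-time PCR against an ACH-2 standard curve, with β-actin normalization run either in separate wells (singleplex) or in the same wells (multiplex). Quadruplicate PCRs; integration relative to untreated infection.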

[2] = test system: Human immunodeficiency virus 1; experiment: Antiviral activity against HIV1 isolate M1 infected in human vaginal intraepithelial cells assessed as decrease in viral genomic integration at 1 uM after 48 hrs by multiplex PCR assay; type: functional; set-up: scale not given: the % may be the effect or the level left
In short: (§2)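 Vaginal epithelial sheets from two donors, EDTA-isolated and calcium-replenished, were preincubated with compound and then spinoculated with 100 ng/ml Gag p24 of primary mucosal isolate HIV-1M1 for 2 h at 1,200 × g. After 48 h culture, integration was measured by multiplex Alu-LTR/β-actin nested real-time PCR and expressed relative to untreated infection.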

[3] = test system: Human immunodeficiency virus 1; experiment: Antiviral activity against HIV1 JRCSF infected in human vaginal intraepithelial cells assessed as viral genomic integration relative to control at 30 uM by singleplex PCR assay; settings: Human immunodeficiency virus 1, JRCSF ISOLATE
[4] = test system: Human immunodeficiency virus 1; experiment: Antiviral activity against HIV1 JRCSF infected in human vaginal epithelium assessed as inhibition of viral genomic integration by titration assay; type: functional; settings: for IC50: Human immunodeficiency virus 1, JRCSF ISOLATE; for Activity: JRCSF ISOLATE
In short: (§3)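 Vaginal epithelial sheets separated from stroma with 5 mM EDTA overnight at 4°C, replenished 1 h with 5 mM CaCl2. Pretreated with compound titrations for 1 h, then spinoculated with 100 ng/ml Gag p24 HIV-1JRCSF for 2 h at 1,200 × g. Sheets washed and cultured 2–3 days at 37°C. Emigrated cells and sheets pooled; Alu-LTR nested real-time PCR run in quadruplicate. Integration expressed relative to untreated infection; IC50 by nonlinear regression.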

[5] = test system: Human immunodeficiency virus 1; experiment: Antiviral activity against HIV1 JRCSF infected in human vaginal intraepithelial cells assessed as decrease in viral genomic integration at 1 uM by singleplex PCR assay; type: functional, JRCSF ISOLATE; set-up: scale not given: the % may be the effect or the level left; in short: as §1
[6] = test system: Human immunodeficiency virus 1; experiment: Antiviral activity against HIV1 JRCSF infected in human vaginal intraepithelial cells assessed as viral genomic integration relative to control at 1 uM by singleplex PCR assay; settings: Human immunodeficiency virus 1, JRCSF ISOLATE
[7] = test system: Human immunodeficiency virus 1; experiment: Antiviral activity against HIV1 JRCSF infected in human vaginal intraepithelial cells assessed as viral genomic integration relative to control at 0.223 uM by singleplex PCR assay; settings: Human immunodeficiency virus 1, JRCSF ISOLATE
[8] = test system: Human immunodeficiency virus 1; experiment: Antiviral activity against HIV1 isolate M1 infected in human vaginal intraepithelial cells assessed as decrease in viral genomic integration at 0.223 uM after 48 hrs by multiplex PCR assay; type: functional; set-up: scale not given: the % may be the effect or the level left; in short: as §2
[9] = test system: Human immunodeficiency virus 1; experiment: Antiviral activity against HIV1 JRCSF infected in human vaginal epithelium mucosa assessed as decrease viral integration at 10 ng/ml by titration assay; type: functional; settings: Human immunodeficiency virus 1, JRCSF ISOLATE; in short: as §3
[10] = test system: Human immunodeficiency virus 1; experiment: Antiviral activity against HIV1 JRCSF infected in human vaginal epithelium leukocytes assessed as inhibition of viral genomic integration by titration assay; type: functional, cell-based; settings: JRCSF ISOLATE; in short: as §3
[11] = test system: Human immunodeficiency virus 1; experiment: Antiviral activity against HIV1 JRCSF infected in PHA-activated human T cells assessed as inhibition of viral genomic integration by titration assay; type: functional, cell-based; settings: T-cell
In short: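 PBMC from two blood donors activated 2 days with 0.4 μg/ml PHA; 100,000 lymphoblasts per well pretreated in duplicate with a concentration series for 1 h at room temperature, infected with 200 ng/ml Gag p24 HIV-1JRCSF for 2 h, washed, cultured 48 h at 37°C in medium with 50 U/ml IL-2. Integrated DNA measured by Alu-LTR nested real-time PCR; IC50 from nonlinear regression.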

[12] = test system: Human immunodeficiency virus 1; experiment: Antiviral activity against HIV1 JRCSF infected in human intraepithelial leukocytes assessed as decrease viral integration at 0.5 ug/ml by titration assay; type: functional, JRCSF ISOLATE; set-up: scale not given: the % may be the effect or the level left; in short: as §3
[13] = test system: Human immunodeficiency virus 1; experiment: Antiviral activity against HIV1 JRCSF infected in human vaginal intraepithelial cells assessed as decrease in viral genomic integration at 0.223 uM by multiplex PCR assay; type: functional, JRCSF ISOLATE; set-up: scale not given: the % may be the effect or the level left; in short: as §1
[14] = test system: Human immunodeficiency virus 1; experiment: Antiviral activity against HIV1 JRCSF infected in human intraepithelial leukocytes assessed as decrease viral integration at 0.1 ug/ml by titration assay; type: functional, JRCSF ISOLATE; set-up: scale not given: the % may be the effect or the level left; in short: as §3

Cc1ccc(-c2ccc3c(c2)C=C(C(=O)Nc2ccc(C[N+](C)(C)C4CCOCC4)cc2)CCC3)cc1.[Cl-]
Activity [1]: 8.6%
Activity [2]: <2%
level, % of control at 30 µM [3]: 10%
IC50 [4]: 5.84 nM
Activity [4]: Dose-dependent effect

[N-]=[N+]=NCc1cccc(C(=O)/C=C(\O)C(=O)O)c1
Activity [5]: 8.4%
IC50 [4]: 190 nM
Activity [4]: Dose-dependent effect

c1cc(CN2CCCNCCNCCCNCC2)ccc1CN1CCCNCCNCCCNCC1 [PLERIXAFOR]
Activity [2]: 117%
level, % of control at 1 µM [6]: 177%

enfuvirtide
level, % of control at 0.223 µM [7]: 8%
Activity [8]: <2%
inhibition at 0.01 µg/mL [9]: > 80%
Activity [10]: Dose-dependent effect
IC50 ([11]; Human immunodeficiency virus 1, JRCSF ISOLATE): 7.57 nM
Activity ([11]; JRCSF ISOLATE): Dose-dependent effect
Activity [12]: 30.4%
Activity [13]: 6%
Activity [14]: 1.92%
